Experimental data taken from ChEMBL document CHEMBL2424628, “Discovery of potent and selective nonsteroidal indazolyl amide glucocorticoid receptor agonists” (Bioorg Med Chem Lett, 2013).

Experiments:
Glucocorticoid receptor [1] = target: T1, Glucocorticoid receptor (Homo sapiens, UniProt P04150); test: Agonist activity at glucocorticoid receptor in human A549 cells assessed as inhibition of PMA-induced AP-1 activation by luciferase reporter gene assay; type: cell-based
T1 sequence (P04150 whole entry): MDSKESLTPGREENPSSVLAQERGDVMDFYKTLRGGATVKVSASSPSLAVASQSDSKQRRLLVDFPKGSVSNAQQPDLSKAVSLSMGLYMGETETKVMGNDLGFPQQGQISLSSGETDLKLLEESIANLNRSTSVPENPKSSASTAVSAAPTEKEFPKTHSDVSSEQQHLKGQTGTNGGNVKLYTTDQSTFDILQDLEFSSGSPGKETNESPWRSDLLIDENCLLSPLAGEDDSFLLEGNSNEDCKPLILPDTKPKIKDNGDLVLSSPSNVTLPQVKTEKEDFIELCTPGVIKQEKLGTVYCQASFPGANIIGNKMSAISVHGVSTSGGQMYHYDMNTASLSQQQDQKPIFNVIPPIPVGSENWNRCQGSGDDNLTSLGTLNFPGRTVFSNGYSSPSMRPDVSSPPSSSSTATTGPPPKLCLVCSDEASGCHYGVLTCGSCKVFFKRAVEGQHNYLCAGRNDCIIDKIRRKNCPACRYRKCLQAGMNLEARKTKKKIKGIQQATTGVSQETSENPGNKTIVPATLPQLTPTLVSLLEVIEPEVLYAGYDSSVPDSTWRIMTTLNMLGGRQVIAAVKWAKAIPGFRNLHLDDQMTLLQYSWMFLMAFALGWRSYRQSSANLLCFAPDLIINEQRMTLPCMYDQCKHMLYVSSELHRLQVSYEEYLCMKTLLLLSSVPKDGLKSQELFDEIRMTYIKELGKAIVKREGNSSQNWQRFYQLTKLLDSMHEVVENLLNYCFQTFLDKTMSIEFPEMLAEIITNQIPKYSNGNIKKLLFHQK

Progesterone receptor = target: T2, Progesterone receptor (Homo sapiens, UniProt P06401); test: Binding affinity to progesterone receptor (unknown origin) by fluorescence polarization assay
T2 sequence (P06401 whole entry): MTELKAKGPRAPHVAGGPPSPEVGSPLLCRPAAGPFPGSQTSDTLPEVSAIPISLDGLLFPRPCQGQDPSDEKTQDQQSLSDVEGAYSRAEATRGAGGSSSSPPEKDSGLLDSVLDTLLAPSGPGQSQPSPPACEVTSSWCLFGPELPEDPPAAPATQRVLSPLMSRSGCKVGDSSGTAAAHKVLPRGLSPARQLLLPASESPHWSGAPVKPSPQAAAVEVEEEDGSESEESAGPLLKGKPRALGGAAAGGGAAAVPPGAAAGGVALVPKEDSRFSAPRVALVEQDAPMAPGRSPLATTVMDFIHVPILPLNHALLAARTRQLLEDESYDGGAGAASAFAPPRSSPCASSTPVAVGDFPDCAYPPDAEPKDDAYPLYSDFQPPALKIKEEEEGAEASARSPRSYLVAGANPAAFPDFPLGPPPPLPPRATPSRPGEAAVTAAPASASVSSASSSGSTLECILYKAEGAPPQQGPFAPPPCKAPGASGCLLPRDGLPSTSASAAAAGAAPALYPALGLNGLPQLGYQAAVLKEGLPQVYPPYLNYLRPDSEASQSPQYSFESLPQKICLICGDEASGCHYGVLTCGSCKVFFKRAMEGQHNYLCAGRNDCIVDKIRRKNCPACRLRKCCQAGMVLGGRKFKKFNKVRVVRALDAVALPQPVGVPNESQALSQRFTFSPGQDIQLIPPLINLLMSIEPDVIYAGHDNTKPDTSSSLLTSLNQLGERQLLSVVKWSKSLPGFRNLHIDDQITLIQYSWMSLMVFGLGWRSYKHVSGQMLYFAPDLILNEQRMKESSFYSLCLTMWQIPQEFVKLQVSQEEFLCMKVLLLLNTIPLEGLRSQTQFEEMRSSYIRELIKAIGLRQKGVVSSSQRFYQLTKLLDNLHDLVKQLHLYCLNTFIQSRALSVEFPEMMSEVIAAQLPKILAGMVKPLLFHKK
How it was run: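 Fluorescence polarization competition between test compound and a fluorescently labeled ligand for full-length receptor or its ligand binding domain. IC50 from a four-parameter logistic fit of the polarization signal, converted to Ki with Cheng–Prusoff […]. Means of duplicate experiments.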

Glucocorticoid receptor [2] = target: T1, Glucocorticoid receptor; test: Transactivation of glucocorticoid receptor ligand binding domain (unknown origin) transfected in human HeLa cells assessed as activation of NP-1 by GAL4 luciferase reporter gene assay; type: cell-based
[3] = target: T3, Mineralocorticoid receptor (Homo sapiens, UniProt P08235); test: Agonist activity at mineralocorticoid receptor in human A549 cells; type: cell-based
T3 sequence (P08235 whole entry): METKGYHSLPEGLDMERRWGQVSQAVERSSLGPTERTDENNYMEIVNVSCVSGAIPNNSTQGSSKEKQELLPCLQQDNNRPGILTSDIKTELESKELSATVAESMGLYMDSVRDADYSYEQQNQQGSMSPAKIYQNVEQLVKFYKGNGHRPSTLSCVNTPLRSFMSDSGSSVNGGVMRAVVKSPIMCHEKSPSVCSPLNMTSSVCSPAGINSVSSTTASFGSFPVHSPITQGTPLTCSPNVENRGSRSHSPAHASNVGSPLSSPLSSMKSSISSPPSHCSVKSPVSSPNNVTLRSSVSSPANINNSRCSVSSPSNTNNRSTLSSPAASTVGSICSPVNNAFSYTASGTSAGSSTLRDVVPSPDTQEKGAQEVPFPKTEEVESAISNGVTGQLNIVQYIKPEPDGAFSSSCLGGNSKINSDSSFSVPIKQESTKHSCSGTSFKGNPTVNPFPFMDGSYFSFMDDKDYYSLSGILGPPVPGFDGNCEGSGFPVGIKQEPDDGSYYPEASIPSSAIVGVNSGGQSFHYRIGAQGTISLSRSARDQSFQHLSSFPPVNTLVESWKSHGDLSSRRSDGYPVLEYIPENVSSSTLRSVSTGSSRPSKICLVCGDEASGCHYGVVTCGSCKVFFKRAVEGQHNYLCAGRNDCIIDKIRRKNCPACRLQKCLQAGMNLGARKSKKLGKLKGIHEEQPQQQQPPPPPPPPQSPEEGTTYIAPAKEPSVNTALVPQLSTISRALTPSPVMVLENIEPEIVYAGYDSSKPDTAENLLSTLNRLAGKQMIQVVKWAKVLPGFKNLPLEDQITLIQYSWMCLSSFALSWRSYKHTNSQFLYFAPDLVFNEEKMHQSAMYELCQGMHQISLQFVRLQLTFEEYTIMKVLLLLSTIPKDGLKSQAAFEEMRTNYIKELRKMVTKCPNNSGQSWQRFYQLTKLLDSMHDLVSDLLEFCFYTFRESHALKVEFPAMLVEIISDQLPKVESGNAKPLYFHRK
How it was run: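 Cellular agonist assay in an A549 line with aldosterone as positive control. EC50 taken relative to % maximal efficacy. Means of duplicate experiments.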

Glucocorticoid receptor [4] = target: T1, Glucocorticoid receptor; test: Agonist activity at glucocorticoid receptor in human A549 cells assessed as inhibition of IL-1beta-induced NF-kappaB dependent E-selectin activation by luciferase reporter gene assay; type: cell-based

EC50 (Glucocorticoid receptor [1]) [nM]	Ki (Progesterone receptor) [nM]	EC50 (Glucocorticoid receptor [2]) [nM]	EC50 [3] [nM]	EC50 (Glucocorticoid receptor [4]) [nM]	Structure (SMILES)
2.4	107	5.8	> 5000	4	CC(C)(C(=O)Nc1nncs1)[C@@H](c1ccccc1)c1ccc2c(cnn2-c2ccc(F)cc2)c1
92	56		> 5000		CC(C)(C(=O)Nc1nncs1)[C@H](c1ccccc1)c1ccc2c(cnn2-c2ccc(F)cc2)c1
